Test results from publication PMC10864903 (Heliyon, 2024).
≈ marks a conversion by molar mass, not a printed value.

What was measured:
[1] = test system: MTCC-739 (Escherichia coli); test: Agar-disc diffusion, E. coli; type: cell-based; details: MTCC739, read-out: Diameter of Growth Inhibition Zone, E. coli
[2] = test system: MTCC-2453 (Pseudomonas aeruginosa); test: Agar-disc diffusion, P. aeruginosa; type: cell-based; details: MTCC2453, read-out: Diameter of Growth Inhibition Zone, P. aeruginosa
[3] = test system: recultured (Enterobacter aerogenes); test: Agar-disc diffusion, E. aerogenes; type: cell-based; details: Klebsiella aerogenes, read-out: Diameter of Growth Inhibition Zone, E. aerogenes
[4] = test system: MTCC-96 (Staphylococcus aureus); test: Agar-disc diffusion, S. aureus; type: cell-based; details: MTCC96, read-out: Diameter of Growth Inhibition Zone, S. aureus
[5] = test system: MTCC-1306 (Bacillus cereus); test: Agar-disc diffusion, B. cereus; type: cell-based; details: MTCC1306, read-out: Diameter of Growth Inhibition Zone, B. cereus
E. coli = test: Minimal inhibitory concentration, E. coli; type: cell-based; details: Escherichia coli, read-out: Minimal Inhibitory Concentration (MIC), E. coli
P. aeruginosa = test: Minimal inhibitory concentration, P. aeruginosa; type: cell-based; details: Pseudomonas aeruginosa, read-out: Minimal Inhibitory Concentration (MIC), P. aeruginosa
Procedure, shortened: (§1)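 Agar disc diffusion against bacterial strains, following a previously reported method. Strains were P. aeruginosa MTCC-2453 and S. aureus MTCC-96. Test compounds were anthraquinone-linked coumarins. MIC was reported in µg/mL.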

S. aureus = test: Minimal inhibitory concentration, S. aureus; type: cell-based; details: Staphylococcus aureus, read-out: Minimal Inhibitory Concentration (MIC), S. aureus
Procedure, shortened: as §1

B. cereus = test: Minimal inhibitory concentration, B. cereus; type: cell-based; details: Bacillus cereus, read-out: Minimal Inhibitory Concentration (MIC), B. cereus
[6] = test system: Tyrosinase from mushrooms; test: Mushroom tyrosinase inhibition, L-dopa as substrate; type: biochemical; details: mean ± SD of three experiments

Row | SMILES | zone of inhibition at 100 µg/disc [1] | zone of inhibition at 100 µg/disc [2] | zone of inhibition at 100 µg/disc [3] | zone of inhibition at 100 µg/disc [4] | zone of inhibition at 100 µg/disc [5] | MIC (E. coli) | MIC (P. aeruginosa) | MIC (S. aureus) | MIC (B. cereus) | Tyrosinase inhibitory activity (%) at 25 μg/mL ([6]; 25 μg/mL) | Tyrosinase inhibitory activity (%) at 50 μg/mL ([6]; 50 μg/mL) | Tyrosinase inhibitory activity (%) at 100 μg/mL ([6]; 100 μg/mL)
1 | O=C(O)c1cn(C2CC2)c2cc(N3CCNCC3)c(F)cc2c1=O [Ciprofloxacin, ciprofloxacin] | 27 mm | 26 mm | 30 mm | 25 mm | 22 mm | 0.5 µg/mL (≈ 1.51 µM) | 1 µg/mL (≈ 3.02 µM) | 1 µg/mL (≈ 3.02 µM) | 2 µg/mL (≈ 6.04 µM) | – | – | –
2 | O=c1cc(CO)occ1O [Kojic acid, kojic acid] | – | – | – | – | – | – | – | – | – | 55.67 ± 0.12% | 68.62 ± 0.32% | 85.54 ± 0.23%
